ChEMBL document CHEMBL3745596, “Chlorophenoxy aminoalkyl derivatives as histamine H(3)R ligands and antiseizure agents” (Bioorg Med Chem, 2016)
Active and inactive are the calls of the source.

Experiments:
Mus musculus [1] = test: Anticonvulsant activity in CF1 albino mouse assessed as protection against maximal electroshock-induced seizure at 100 mg/kg, ip after 0.5 hrs; format: functional, organism-based
How it was run: (§1)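 Male CF-1 mice dosed ip as suspension in 0.5% methylcellulose. Corneal electrodes deliver 60 Hz alternating current, 50 mA for […], after a drop of 0.5% tetracaine HCl in 0.9% NaCl per eye. Protection means abolition of hindlimb tonic extension; scored as protected/tested, or ED50 with 95% confidence interval.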

[2] = Neuroprotective activity in hippocampal slice (unknown origin) assessed as protection against kainic acid-induced cell death using propidium iodide staining; format: functional; details: Hippocampus
How it was run: (§2)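 Organotypic hippocampal slice cultures exposed to NMDA or kainic acid alone or with compound; propidium iodide in all wells; PI fluorescence intensity of slices, proportional to cell death, compared with excitotoxin-only slices; qualitative.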

Mus musculus [3] = test: Neurotoxicity in CF1 albino mouse at 30 mg/kg, ip after 4 hrs by rotarod test; format: toxicity, organism-based; details: in vivo
How it was run: (§3)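 Rotarod neurotoxicity in male albino CF-1 mice dosed ip with compound suspended in 0.5% methylcellulose. Animal placed on a 1 inch diameter knurled plastic rod rotating at 6 rpm. Neurotoxicity scored when the animal falls off three times within 1 min. Readout is number of animals toxic/number tested at the stated time after dosing. TD50 with 95% confidence interval from the quantitative study.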

Rattus norvegicus [4] = test: Anticonvulsant activity in Sprague-Dawley rat assessed as protection against maximal electroshock-induced seizure at 30 mg/kg, po; format: functional
Mus musculus [5] = test: Neurotoxicity in CF1 albino mouse at 50 mg/kg, ip after 1 hr by rotarod test; format: toxicity, organism-based; details: in vivo; how it was run: as §3
Mus musculus [6] = test: Neurotoxicity in CF1 albino mouse at 50 mg/kg, ip after 4 hrs by rotarod test; format: toxicity, organism-based; details: in vivo; how it was run: as §3
Rattus norvegicus [7] = test: Protective index, ratio of TD50 for ip dosed Sprague-Dawley rat to ED50 for ip dosed Sprague-Dawley rat assessed as protection against maximal electroshock-induced seizure after 0.5 hrs; format: functional
How it was run: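 PI = TD50/ED50. Male CF-1 mice or male Sprague–Dawley rats given compound ip as 0.5% methylcellulose suspension. MES: 60 Hz corneal current, 50 mA mice or 150 mA rats, for […] after tetracaine eye drops; protection is abolition of hindlimb tonic extension.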

Mus musculus [8] = test: Anticonvulsant activity in CF1 albino mouse assessed as protection against maximal electroshock-induced seizure at 10 mg/kg, ip after 0.5 hrs; format: functional, organism-based; how it was run: as §1
Mus musculus [9] = test: Anticonvulsant activity in CF1 albino mouse assessed as protection against maximal electroshock-induced seizure at 3 mg/kg, ip after 0.5 hrs; format: functional, organism-based; how it was run: as §1
Mus musculus [10] = test: Neurotoxicity in CF1 albino mouse at 45 mg/kg, ip after 0.25 to 0.5 hrs by rotarod test; format: toxicity, organism-based; details: in vivo; how it was run: as §3
Rattus norvegicus [11] = test: Anticonvulsant activity in Sprague-Dawley rat assessed as protection against pilocarpine-induced convulsive status epilepticus at 65 mg/kg, ip; format: functional, organism-based
How it was run: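 Male Sprague Dawley rats (150–180 g) dosed ip, pilocarpine 50 mg/kg ip given; compound dosed immediately at first behavioral Stage 3 seizure or 30 min later. Number protected from Racine Stage 3 or greater seizures recorded.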

Mus musculus [12] = test: Anticonvulsant activity in CF1 albino mouse assessed as protection against maximal electroshock-induced seizure at 30 mg/kg, ip after 4 hrs; format: functional, organism-based; how it was run: as §1
[13] = Neuroprotective activity in hippocampal slice (unknown origin) assessed as protection against NMDA-induced cell death using propidium iodide staining; format: functional; details: Hippocampus; how it was run: as §2
Mus musculus [14] = test: Neurotoxicity in CF1 albino mouse at 50 mg/kg, ip after 0.5 hrs by rotarod test; format: toxicity, organism-based; details: in vivo; how it was run: as §3
Mus musculus [15] = test: Neurotoxicity in CF1 albino mouse at 100 mg/kg, ip after 4 hrs by rotarod test; format: toxicity, organism-based; details: in vivo; how it was run: as §3
Mus musculus [16] = test: Neurotoxicity in CF1 albino mouse at 3 mg/kg, ip after 0.5 hrs by rotarod test; format: toxicity, organism-based; details: in vivo; how it was run: as §3
Mus musculus [17] = test: Neurotoxicity in CF1 albino mouse at 50 mg/kg, ip after 0.25 hrs by rotarod test; format: toxicity, organism-based; details: in vivo; how it was run: as §3
Mus musculus [18] = test: Neurotoxicity in CF1 albino mouse assessed as death at 300 mg/kg, ip after 0.5 hrs by rotarod test; format: toxicity, organism-based; details: in vivo
How it was run: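 Male albino CF-1 mice dosed ip with compound suspended in 0.5% methylcellulose, then placed on a 1-inch knurled plastic rod turning at 6 rpm. A fall three times within 1 min counted as neurotoxicity. Observations were made at 0.5 h and 4 h after dosing. Result given as animals showing toxicity per animals tested, with the kind of toxicity recorded.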

Rattus norvegicus [19] = test: Neurotoxicity in Sprague-Dawley rat at 30 mg/kg, ip after 0.5 hrs by rotarod test; format: toxicity, organism-based; details: in vivo
How it was run: (§4)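 Male Sprague–Dawley rats given compound ip as a suspension in 0.5% methylcellulose, groups of four. Rotarod: 1 inch knurled rod at 6 rpm; three falls within 1 min counts as neurotoxic. Scored as number toxic/number tested at pretreatment times between 0.25 and 4 h, or at the stated time.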

Mus musculus [20] = test: Anticonvulsant activity in CF1 albino mouse assessed as protection against 6 Hz-psychomotor-induced seizure at 50 mg/kg, ip after 1 hr; format: functional, organism-based
How it was run: (§5)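 Male CF-1 mice, ip suspension in 0.5% methylcellulose. Corneal stimulation 0.2 ms monopolar rectangular pulses at 6 Hz, 32 mA for 3 s via constant-current device; mice without minimal clonic phase seizure counted protected. Groups of four; read at 0.25, 0.5, 1, 2, 4 h; result as protected/tested.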

Rattus norvegicus [21] = test: Anticonvulsant activity in ip dosed Sprague-Dawley rat assessed as protection against maximal electroshock-induced seizure after 0.25 hrs; format: functional
Mus musculus [22] = test: Anticonvulsant activity in CF1 albino mouse assessed as protection against 6 Hz-psychomotor-induced seizure at 50 mg/kg, ip after 2 hrs; format: functional, organism-based; how it was run: as §5
Mus musculus [23] = test: Neurotoxicity in CF1 albino mouse at 30 mg/kg, ip after 0.5 hrs by rotarod test; format: toxicity, organism-based; details: in vivo; how it was run: as §3
Mus musculus [24] = test: Neurotoxicity in CF1 albino mouse assessed as unable to grasp rotarod, sedated and myoclonic jerks at 100 mg/kg, ip after 0.5 hrs by rotarod test; format: toxicity, organism-based; details: in vivo
How it was run: (§6)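 Rotarod neurotoxicity in male CF-1 mice dosed ip as 0.5% methylcellulose suspension: mouse placed on 1 inch knurled rod rotating at 6 rpm; toxicity when the animal falls off three times within 1 min, with other signs noted. Scored as toxic/tested at 0.5 h and 4 h.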

Mus musculus [25] = test: Neurotoxicity in ip dosed CF1 albino mouse after 0.25 hrs by rotarod test; format: toxicity, organism-based; details: in vivo
How it was run: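 Rotarod neurotoxicity in male albino CF-1 mice dosed ip with compound suspended in 0.5% methylcellulose. Animal placed on a 1 inch diameter knurled plastic rod rotating at 6 rpm. Neurotoxicity scored when the animal falls off three times within 1 min. Readout is number of animals toxic/number tested at the stated time after dosing.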

Mus musculus [26] = test: Anticonvulsant activity in CF1 albino mouse assessed as protection against subcutaneous pentetrazole-induced seizure at 30 mg/kg, ip after 0.5 hrs; format: functional, organism-based
How it was run: (§7)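 Male CF-1 mice, ip in 0.5% methylcellulose; pentetrazole at CD97 (85 mg/kg) injected subcutaneously in a loose fold of neck skin. Observed 30 min; absence of even a threshold seizure (single clonic spasm lasting at least 5 s) counted as protection. Scored protected/tested, or ED50.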

Mus musculus [27] = test: Neurotoxicity in CF1 albino mouse at 50 mg/kg, ip after 2 hrs by rotarod test; format: toxicity, organism-based; details: in vivo; how it was run: as §3
Rattus norvegicus [28] = test: Neurotoxicity in Sprague-Dawley rat at 30 mg/kg, ip after 2 hrs by rotarod test; format: toxicity, organism-based; details: in vivo; how it was run: as §4
Rattus norvegicus [29] = test: Neurotoxicity in Sprague-Dawley rat at 30 mg/kg, ip after 1 hr by rotarod test; format: toxicity, organism-based; details: in vivo; how it was run: as §4
Histamine H3 receptor = Histamine H3 receptor (Homo sapiens, UniProt Q9Y5N1); test: Displacement of [3H]-Nalpha-methylhistamine from human recombinant histamine H3 receptor expressed in HEK293 cells after 90 mins; format: cell-based
Rattus norvegicus [30] = test: Anticonvulsant activity in Sprague-Dawley rat assessed as protection against maximal electroshock-induced seizure at 30 mg/kg, ip after 4 hrs; format: functional, organism-based
Mus musculus [31] = test: Anticonvulsant activity in CF1 albino mouse assessed as protection against subcutaneous pentetrazole-induced seizure at 30 mg/kg, ip after 4 hrs; format: functional, organism-based; how it was run: as §7
Rattus norvegicus [32] = test: Neurotoxicity in Sprague-Dawley rat at 30 mg/kg, ip after 0.25 hrs by rotarod test; format: toxicity, organism-based; details: in vivo; how it was run: as §4
Mus musculus [33] = test: Anticonvulsant activity in CF1 albino mouse assessed as protection against maximal electroshock-induced seizure at 30 mg/kg, ip after 0.5 hrs; format: functional, organism-based; how it was run: as §1
Mus musculus [34] = test: Neurotoxicity in CF1 albino mouse at 10 mg/kg, ip after 0.5 hrs by rotarod test; format: toxicity, organism-based; details: in vivo; how it was run: as §6
Rattus norvegicus [35] = test: Anticonvulsant activity in ip dosed Sprague-Dawley rat assessed as protection against subcutaneous pentetrazole-induced seizure after 0.25 hrs; format: functional
Mus musculus [36] = test: Anticonvulsant activity in CF1 albino mouse assessed as protection against 6 Hz-psychomotor-induced seizure at 50 mg/kg, ip after 4 hrs; format: functional, organism-based; how it was run: as §5
Mus musculus [37] = test: Anticonvulsant activity in CF1 albino mouse assessed as protection against 6 Hz-psychomotor-induced seizure at 50 mg/kg, ip after 0.25 hrs; format: functional, organism-based; how it was run: as §5
Rattus norvegicus [38] = test: Neurotoxicity in Sprague-Dawley rat at 30 mg/kg, ip after 4 hrs by rotarod test; format: toxicity, organism-based; details: in vivo; how it was run: as §4
Mus musculus [39] = test: Neurotoxicity in CF1 albino mouse at 300 mg/kg, ip after 4 hrs by rotarod test; format: toxicity, organism-based; details: in vivo; how it was run: as §3
Mus musculus [40] = test: Anticonvulsant activity in CF1 albino mouse temporal lobe epilepsy model at 30 mg/kg, ip; format: functional, organism-based
How it was run: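 Adult male CF1 mice corneal-kindled to 5 consecutive secondarily generalized seizures (Racine stage 4 or 5). Four fully kindled mice dosed ip and tested 0.5 h later; seizure score below 3 counted protected.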

Histamine H3 receptor, sequence (Q9Y5N1 whole entry): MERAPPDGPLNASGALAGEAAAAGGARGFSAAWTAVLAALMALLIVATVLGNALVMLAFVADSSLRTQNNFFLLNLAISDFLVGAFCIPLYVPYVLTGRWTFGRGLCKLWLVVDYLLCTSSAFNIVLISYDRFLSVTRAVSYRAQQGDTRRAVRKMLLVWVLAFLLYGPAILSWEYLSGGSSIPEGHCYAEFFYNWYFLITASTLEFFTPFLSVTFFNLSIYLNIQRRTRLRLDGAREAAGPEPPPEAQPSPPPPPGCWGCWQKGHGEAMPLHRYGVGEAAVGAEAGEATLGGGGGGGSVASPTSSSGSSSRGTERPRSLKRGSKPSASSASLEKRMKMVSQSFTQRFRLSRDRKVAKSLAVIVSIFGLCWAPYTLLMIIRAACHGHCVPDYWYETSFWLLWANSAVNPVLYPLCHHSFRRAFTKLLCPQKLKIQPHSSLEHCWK

Structure (SMILES): Clc1ccc(OCCCCCCN2CCCCCC2)cc1.O=C(O)C(=O)O
- Activity (Mus musculus [1]): Active
- Activity [2]: inactive
- Activity (Mus musculus [3]): Non-toxic
- Activity (Rattus norvegicus [4]): 25%
- Activity (Mus musculus [5]): Non-toxic
- Activity (Mus musculus [6]): Non-toxic
- Ratio TD50/ED50 (Rattus norvegicus [7]): 3.2
- Activity (Mus musculus [8]): inactive
- Activity (Mus musculus [9]): inactive
- Activity (Mus musculus [10]): Toxic
- Activity (Rattus norvegicus [11]): Active
- Activity (Mus musculus [12]): inactive
- Activity [13]: inactive
- Activity (Mus musculus [14]): Non-toxic
- Activity (Mus musculus [15]): Non-toxic
- Activity (Mus musculus [16]): Non-toxic
- Activity (Mus musculus [17]): Non-toxic
- Activity (Mus musculus [18]): Toxic
- Activity (Rattus norvegicus [19]): Non-toxic
- Activity (Mus musculus [20]): inactive
- ED50 (Rattus norvegicus [21]): 14 mg/kg
- Activity (Mus musculus [22]): inactive
- Activity (Mus musculus [23]): Non-toxic
- Activity (Mus musculus [24]): Toxic
- TD50 (median neurotoxic dose) (Mus musculus [25]): 36.2 mg/kg
- Activity (Mus musculus [26]): inactive
- Activity (Mus musculus [27]): Non-toxic
- Activity (Rattus norvegicus [28]): Non-toxic
- Activity (Rattus norvegicus [29]): Non-toxic
- Ki (Histamine H3 receptor): 0.237 µM
- Activity (Rattus norvegicus [30]): inactive
- Activity (Mus musculus [31]): inactive
- Activity (Rattus norvegicus [32]): Non-toxic
- Activity (Mus musculus [33]): Active
- Activity (Mus musculus [34]): Non-toxic
- ED50 (Rattus norvegicus [35]): > 47 mg/kg
- Activity (Mus musculus [36]): inactive
- Activity (Mus musculus [37]): inactive
- Activity (Rattus norvegicus [38]): Non-toxic
- Activity (Mus musculus [39]): Non-toxic
- Activity (Mus musculus [40]): inactive
